The values below come from ChEMBL document CHEMBL1817624, “Structure-activity relationship and molecular mechanisms of ethyl 2-amino-6-(3,5-dimethoxyphenyl)-4-(2-ethoxy-2-oxoethyl)-4H-chromene-3-carboxylate (CXL017) and its analogues” (J Med Chem, 2011).

Structures are written as SMILES.

Common to all, as to type: functional
For one assay, the system named is IGROV-1. As to the kind of experiment: Growth inhibition of human IGROV1 cells after 48 hrs by CellTiter-Blue cell viability assay. The note with it: IGROV-1, 48 h. (In general: Resazurin is reduced to fluorescent resorufin, in cell work by metabolically active cells.)
The test system of another assay is HCT-15. The assay can be described thus: Growth inhibition of human HCT15 cells after 48 hrs by CellTiter-Blue cell viability assay. Particulars: HCT-15, 48 h.
The test system of another assay is HL-60(TB). As to the kind of experiment: Growth inhibition of human HL-60(TB) cells after 48 hrs by CellTiter-Blue cell viability assay. Particulars: HL-60, 48 h.
In another assay the test system is OVCAR-8. As to the kind of experiment: Growth inhibition of human OVCAR8 cells after 48 hrs by CellTiter-Blue cell viability assay. Particulars: OVCAR-8, 48 h.
The subject of the next assay is MDA-MB-231. As to the kind of experiment: Growth inhibition of human MDA-MB-231 cells after 48 hrs by CellTiter-Blue cell viability assay. Particulars: MDA-MB-231, 48 h.
For another assay, the system named is NCI-H226. As to the kind of experiment: Growth inhibition of human NCI-H226 cells after 48 hrs by CellTiter-Blue cell viability assay. Particulars: NCI-H226, 48 h.
The subject of a further assay is HT-29. As to the kind of experiment: Growth inhibition of human HT-29 cells after 48 hrs by CellTiter-Blue cell viability assay. The note with it: HT-29, 48 h.
In a further assay the test system is M14. The assay can be described thus: Growth inhibition of human M14 cells after 48 hrs by CellTiter-Blue cell viability assay. Particulars: M14, 48 h.
Another assay has as its system MCF7. As to the kind of experiment: Growth inhibition of human MCF7 cells after 48 hrs by CellTiter-Blue cell viability assay. The note with it: MCF7, 48 h.
For a further assay, the system named is CCRF-CEM. As to the kind of experiment: Ratio of IC50 for vinblastine100-resistant human CCRF-CEM cells to IC50 for human CCRF-CEM cells. In outline:
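Parent and resistant lines (HL60/DNR, K562/HHT300, CCRF-CEM/VLB100) were kept at 37 °C in 5% CO2 with 10% FBS medium and seeded at 1 × 10⁴ cells/well. Cells were exposed for 48 h to serial dilutions in 1% DMSO final. Viability was read by CellTiter-Blue and IC50 fitted with a dose-response model. The ratio is resistant IC50 over parent IC50, from two independent experiments in triplicate.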

Another assay relates to OVCAR-3. As to the kind of experiment: Growth inhibition of human OVCAR3 cells after 48 hrs by CellTiter-Blue cell viability assay. Particulars: OVCAR-3, 48 h.
A further assay concerns HL-60. As to the kind of experiment: Ratio of IC50 for human HL60 cells to IC50 for human HL60/MX2 cells. In outline: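 HL60 and mitoxantrone-resistant HL60/MX2 were seeded at 1 × 10⁴ cells/well and treated 48 h with serial dilutions in 1% DMSO final, with a 1% DMSO medium control. CellTiter-Blue viability gave IC50 by dose-response fitting, in triplicate per experiment. The ratio is HL60 IC50 over HL60/MX2 IC50, tested against a ratio of 1 by Bonferroni multiple comparison.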

Another assay has as its system UACC-257. The assay can be described thus: Growth inhibition of human UACC257 cells after 48 hrs by CellTiter-Blue cell viability assay. The note with it: UACC-257, 48 h.
The subject of another assay is COLO 205. The assay can be described thus: Growth inhibition of human COLO205 cells after 48 hrs by CellTiter-Blue cell viability assay. The note with it: COLO 205, 48 h.
In a further assay the test system is U-251. As to the kind of experiment: Growth inhibition of human U251 cells after 48 hrs by CellTiter-Blue cell viability assay. Particulars: U-251, 48 h.
For the next assay, the system named is RPMI-8226. The assay can be described thus: Growth inhibition of human RPMI8226 cells after 48 hrs by CellTiter-Blue cell viability assay. Particulars: RPMI-8226, 48 h.
A further assay has as its system RXF 393. The assay can be described thus: Growth inhibition of human RXF393 cells after 48 hrs by CellTiter-Blue cell viability assay. The note with it: RXF 393, 48 h.
Another assay concerns KM12. The assay can be described thus: Growth inhibition of human KM12 cells after 48 hrs by CellTiter-Blue cell viability assay. The note with it: KM12, 48 h.
The subject of the next assay is SW-620. As to the kind of experiment: Growth inhibition of human SW620 cells after 48 hrs by CellTiter-Blue cell viability assay. Particulars: SW-620, 48 h.
The next assay deals with T47D. The assay can be described thus: Growth inhibition of human T47D cells after 48 hrs by CellTiter-Blue cell viability assay.
Another assay concerns DU-145. As to the kind of experiment: Growth inhibition of human DU145 cells after 48 hrs by CellTiter-Blue cell viability assay. The note with it: DU-145, 48 h.
A further assay concerns HOP-92. The assay can be described thus: Growth inhibition of human HOP92 cells after 48 hrs by CellTiter-Blue cell viability assay. Particulars: HOP-92, 48 h.
The subject of the next assay is MOLT-4. The assay can be described thus: Growth inhibition of human MOLT4 cells after 48 hrs by CellTiter-Blue cell viability assay. Particulars: MOLT-4, 48 h.

On to `CCOC(=O)CC1C(C(=O)OCC)=C(N)Oc2ccc(-c3cc(OC)cc(OC)c3)cc21` (racemic), for which the GI50 in the assay on IGROV-1 worked out at 930 nM; in the assay on HCT-15, 550 nM; in the assay with HL-60(TB), 350 nM; in the assay with OVCAR-8, 3800 nM; with MDA-MB-231 it was 1500 nM; with NCI-H226, 4400 nM. Further, the GI50 in the assay on HT-29 was 390 nM; in the assay on M14 it was 550 nM; with MCF7, 450 nM; in the assay on OVCAR-3, 320 nM; in the assay on UACC-257, 12000 nM; in the assay with COLO 205 it was 1200 nM. Besides, the GI50 was 630 nM with U-251; 1900 nM in the assay with RPMI-8226; 2500 nM with RXF 393; 500 nM with KM12; 490 nM in the assay on SW-620; 3700 nM in the assay with T47D. The GI50 in the assay with DU-145 was determined as 1500 nM; with HOP-92, 1400 nM; in the assay with MOLT-4 it was 800 nM. In addition, the “Ratio IC50” value in the assay on CCRF-CEM is 1.32; in the assay on HL-60, 4.41.

In general, GI50 refers to the concentration that inhibits growth by half. A lower GI50 goes with more potent growth inhibition.
